Results published in article PMC7965737 (Bioconjugate chemistry, 2019).
Structures can show the parent of a compound that is named as a salt.

Legend:
MDA-MB-468 = test: MTT cytotoxicity assay, MDA-MB-468; assay type: cell-based, Human; settings: MDA-MB-468 breast cancer cell line, serum-free media, 48 h
How it was run: (§1)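 Cells were seeded at 5×10^3 per well in complete medium. The next day the medium was replaced with serum-free medium containing test compound (0–100 μM) or free doxorubicin (positive control), with untreated cells in serum-free medium as negative control, for 48 h at 37 °C, 5% CO2. MTT (5 mg/mL solution) was then added for 2 h. Formazan was dissolved in 4 mM HCl/0.1% NP40/2-propanol (1:1:1) and read at 570 nm. Viability was taken relative to untreated cells, in triplicate, with the experiment repeated once. IC50 came from a nonlinear fit of normalized data against log concentration.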

MCF-10A = test: MTT cytotoxicity assay, MCF-10A; assay type: cell-based, Human; settings: non-cancerous cell line MCF-10A, serum-free media, 48 h
How it was run: as §1

COc1cccc2c1C(=O)c1c(O)c3c(c(O)c1C2=O)C[C@@](O)(C(=O)CO)C[C@@H]3O[C@H]1C[C@H](N)[C@H](O)[C@H](C)O1 [Dox, Doxorubicin hydrochloride]
IC50 (MDA-MB-468): 350 nM
IC50 (MCF-10A): 240 nM
